The values that follow come from PubChem BioAssay AID871 (The Scripps Research Institute Molecular Screening Center, 2007).

Structures are written as SMILES. Among all 190,000 compounds or so, about 1,800 (0.95%) were called active. The sample holds actives, similar compounds and a random draw of the others, so the mix is not that of the screen. Values without a mark were called inactive.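 The calls were made as follows: active = activation above the screen-wide mean of compound activation plus 3 SD (cut at about 130% in these data); inactive = the rest.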

The experiment in a line: IL-6 driven STAT3 reporter potentiators, primary screen, U3A cells, luciferase, luminescence, MLSCN library (AID 871).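 Also: 0% = background luminescence of wells with medium and substrate only.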 The conditions noted are these: IL-6 STAT3-luciferase reporter, at 5.6 µM, active compounds read high, 100% = signal with IL-6 EC80 alone. The gist of the method: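 Material: STAT3-luciferase reporter U3A cells. Controls: IL-6-treated wells, 100% activation. Read-out: % activation versus median of IL-6-stimulated wells. Probe or stimulus: IL-6 stimulus at 33 ng/mL final. Timing: compound 1 h, then IL-6 6 h at 37 °C. Signal: reporter luminescence signal.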
(Reporter assays use an easily measured gene product as a stand-in for the process of interest.)
Take `COc1cccc(C(=O)Nc2ccc(N3CCCC3)cc2)c1`: the activation (% of control) was 90.1%.

For the compound `CC1CCc2sc(C(=O)N/N=C/C3CCCCC3)cc2C1` (configuration not stated), the activation (% of control) is 103%.

Turning to `COc1ccc(-c2csc(NC(=O)COC(=O)Cc3ccc(Cl)cc3Cl)n2)cc1`, the activation (% of control) is 100%.

Regarding `C/C(=N\NC(=O)CCn1nc(C)cc1C)C(C)(C)C`, the activation (% of control) is 95.6%.

Regarding `Cc1c(CCO)c(=O)[nH]n1C(=O)c1c(F)cccc1F`, the activation (% of control) is 134% (active).

For `CC1CCC2(CC1)NC(=O)N(Cc1nnc(-c3cccs3)o1)C2=O` (configuration not stated), the activation (% of control) was 96.4%.

Regarding `CCOc1cc(N2CCOCC2)c(OCC)cc1NC(=O)c1cc(C)nc2ccccc12`, the activation (% of control) was 93.6%.

For the compound `COc1cc(OC)cc(C(=O)N[C@H](C(=O)Nc2nc3ccccc3[nH]2)C(C)C)c1`, the activation (% of control) was 148% (active).

Regarding `Nc1ccc(S(=O)(=O)Nc2nccc(/C=C/c3ccc(Br)s3)n2)cc1`, the activation (% of control) was 92.4%.

For `CCCC(=O)N=c1sc2cccc(F)c2n1C`, the activation (% of control) is 113%.

As to `O=C(CNCc1ccco1)Nc1cc(S(=O)(=O)N2CCOCC2)ccc1N1CCCC1`, the activation (% of control) is 114%.

In the case of `C#CCCCc1nc2ccccc2c(=O)n1N`, the activation (% of control) was 96.4%.

Regarding `CN(C)S(=O)(=O)c1cc(NC(=O)CN2C(=O)NC3(CCCc4ccccc43)C2=O)ccc1Cl` (configuration not stated), the activation (% of control) is 105%.

In the case of `Cc1ccc(-n2c(SCC(=O)N/N=C/C=C/c3ccccc3[N+](=O)[O-])nc3ccccc3c2=O)cc1`, the activation (% of control) is 97.7%.

As to `Cc1noc(/C=C/c2ccco2)c1S(=O)(=O)N1CCC(C(=O)N2CCc3ccccc32)CC1`, the activation (% of control) was 104%.

For `Cc1ccc(-c2cc(C(=O)N3CCc4ccccc4C3)no2)cc1`, the activation (% of control) is 98.3%.

With `O=C(CNS(=O)(=O)c1ccccc1)NCC(=O)OCc1ccccc1F`, the activation (% of control) was 108%.

For the compound `CC(=O)NC1(c2ccc(F)cc2)CCN(C(=O)c2c(F)cccc2F)CC1`, the activation (% of control) is 104%.

`CC(=O)Nc1ccc(NC(=O)COc2ccccc2C(=O)Nc2cccc(Cl)c2Cl)cc1`: the activation (% of control) is 136% (active).

Take `O=C(O)c1ccc(/C=N/NC(=S)NCc2ccccc2)cc1`: the activation (% of control) is 96.6%.

As for `COc1ccc(C2c3[nH]c4ccccc4c3CCN2CCCn2cccn2)cc1C` (configuration not stated), the activation (% of control) was 148% (active).

Turning to `O=C(N/N=C1\CCSC1)c1cc(Cl)ccc1O`, the activation (% of control) was 100%.

`Cc1cc(C2=NNC(=Nc3ccc(S(=O)(=O)N4CCOCC4)cc3)SC2)c(C)n1CC1CCCO1` (configuration not stated): the activation (% of control) is 102%.

For the compound `COc1ccccc1-c1nnc(SCC(=O)Nc2ccccc2)o1`, the activation (% of control) is 91.3%.

As for `COc1ccc(/C=C(/CC(=O)Nc2ccc(C)cc2)c2nc3ccccc3s2)cc1`, the activation (% of control) was 103%.

As to `COc1ccc(NC(=O)C(=O)NCC(=O)Nc2cccc(C(F)(F)F)c2)cc1`, the activation (% of control) was 98.3%.

In the case of `OC(COc1cccc(OCC(O)CN2CCCC2)c1)CN1CCCC1` (configuration not stated), the activation (% of control) is 101%.

As to `Cc1cc(O)ccc1-c1cnc2ccccc2n1`, the activation (% of control) was 102%.

Regarding `O=C(/C(=C/c1cccc(Cl)c1)c1nc2ccccc2[nH]1)c1ccccc1`, the activation (% of control) is 98.5%.

As to `CCCCCCCC1(C)NC(=O)N(CC(=O)Nc2cc(C)on2)C1=O` (configuration not stated), the activation (% of control) is 93.7%.

Turning to `Cc1ccc(C(=O)N/C(=C/c2ccco2)C(=O)NCCc2c[nH]c3ccccc23)cc1C`, the activation (% of control) is 134% (active).

As to `Cn1c(-c2ccc(F)cc2)cnc1SCC(=O)NCc1ccco1`, the activation (% of control) is 101%.

For `Cc1nc(NC(=O)c2cccc(Cl)c2)sc1-c1csc(Nc2cccc(Cl)c2)n1`, the activation (% of control) was 117%.

`Cc1cccc(Nc2nc3c(S(=O)(=O)c4ccccc4)nnn3c3ccccc23)c1C`: the activation (% of control) is 105%.

Consider `CC(C)CNC(=O)COC(=O)/C=C/c1ccco1`, for which the activation (% of control) was 105%.

For `COc1cccc(/C=C(/CC(=O)Nc2ccc(N3CCOCC3)cc2)c2nc3ccccc3s2)c1`, the activation (% of control) is 143% (active).

With `CCCCC(=O)Nc1nc(C)c(-c2csc(Nc3ccc(Cl)cc3)n2)s1`, the activation (% of control) is 149% (active).

In the case of `Cc1cc(OC(=O)c2ccccc2)c([N+](=O)[O-])c(=O)[nH]1`, the activation (% of control) is 106%.

In the case of `COc1cccc2sc(NNC(=O)c3nc4ccccc4s3)nc12`, the activation (% of control) is 120%.

Turning to `COc1ccc(C(CC(=O)c2ccccc2)S(=O)(=O)c2ccccc2)cc1` (configuration not stated), the activation (% of control) is 110%.

On to `COc1ccccc1N1CCN(C(=O)CSc2nnc(-c3ccoc3C)o2)CC1`, for which the activation (% of control) is 93.7%.

Take `Cc1cccc2c(=O)n3c(nc12)CCCCC3`: the activation (% of control) is 102%.

Regarding `CN(Cc1cccs1)C(=O)Cc1c[nH]c2ccccc12`, the activation (% of control) is 86%.

For the compound `CCOc1ccc(NC(=S)N2CCC(N(C)CC3CCCO3)CC2)cc1` (configuration not stated), the activation (% of control) is 102%.

Turning to `C[n+]1ccc(/C=C/c2c[nH]c3ccccc23)cc1`, the activation (% of control) was 115%.

Consider `Cc1cccc(N=Nc2c(C)[nH]n(-c3ccccc3)c2=O)c1`, for which the activation (% of control) was 122%.

Take `CCOC(=O)C1CCN(C(=O)c2oc3ccc(S(=O)(=O)N4CCCCCC4)cc3c2C)CC1`: the activation (% of control) was 89.9%.

As for `Cc1ccc(-c2csc(NNC(=O)c3ccccc3)n2)cc1`, the activation (% of control) was 101%.

Regarding `O=C(c1ccc2ccccc2n1)N1CCN(c2ccccc2Cl)CC1`, the activation (% of control) was 135% (active).

As to `Cc1ccc2c(Cl)c(C(=O)Nc3nn[nH]n3)sc2c1`, the activation (% of control) was 96%.

Turning to `CCN(CC)CCN(C(=O)c1ccc(N2C(=O)CCC2=O)cc1)c1nc2cc3c(cc2s1)OCO3`, the activation (% of control) was 107%.

For the compound `OC(COc1ccc2ccccc2c1)CN1CCOCC1` (configuration not stated), the activation (% of control) was 159% (active).

For `Cn1cccc1C(=O)Nc1nccs1`, the activation (% of control) is 140% (active).

Take `Clc1ccc(-c2nc3ccccn3c2CN2CCSCC2)cc1`: the activation (% of control) is 99.3%.

As for `COc1ccc(CN2CCN(Cc3cn(C)nc3-c3ccccc3)CC2CCO)c(C)c1C` (configuration not stated), the activation (% of control) is 105%.

As to `O=C(Cn1nnc2ccccc2c1=O)NCc1ccc(Cl)cc1`, the activation (% of control) was 101%.

As for `Oc1cccc(C2c3[nH]c4ccccc4c3CCN2Cc2cnn(-c3ccccc3)c2)c1` (configuration not stated), the activation (% of control) was 138% (active).

On to `Cc1c(C(=O)Nc2cccc(Cl)c2)cn2c(nc3ccccc32)c1C#N`, for which the activation (% of control) was 94.7%.

With `Cn1c(=NC(=O)c2ccco2)sc2cccc(F)c21`, the activation (% of control) is 144% (active).

Take `CSc1ccccc1NC(=O)c1cc(C2CC2)on1`: the activation (% of control) is 122%.

On to `COc1ccccc1CCNC(=O)CSc1nnc2ccc(-c3cccnc3)nn12`, for which the activation (% of control) is 101%.

As for `CC(C)(C)N(Cc1ccccc1)C(=O)COC(=O)CCc1c[nH]c2ccccc12`, the activation (% of control) is 87.1%.

On to `Cc1cccc(/C=N/NC(=O)CNc2cccc3ccccc23)n1`, for which the activation (% of control) was 114%.

On to `COc1cccc(NC(=O)C(Sc2nnnn2C)c2ccccc2)c1` (configuration not stated), for which the activation (% of control) was 88.9%.

In the case of `COc1cc2c(cc1/C=C1/NC(=O)N(c3ccccc3)C1=O)OCO2`, the activation (% of control) was 88.5%.

Take `CCCC1OC23CCCCC2C(C#N)(C#N)C1(C#N)C(=N)O3` (configuration not stated): the activation (% of control) is 104%.

For `CCOC(=O)C1(Cc2cccc(OC)c2)CCN(C(C)COC)CC1` (configuration not stated), the activation (% of control) is 108%.

Take `COc1ccccc1C1C2=C(COC2=O)Nc2cc3c(cc21)OCO3` (configuration not stated): the activation (% of control) was 144% (active).

`COc1ccc(C(=O)NC(Cc2ccc(OC(=O)c3ccc(OC)cc3)cc2)C(=O)O)cc1` (configuration not stated): the activation (% of control) was 100%.

In the case of `O=C(O/N=C(/c1ccccc1)c1ccncc1)c1ccccc1[N+](=O)[O-]`, the activation (% of control) is 113%.

Turning to `Cc1ccc(Nc2nc(-c3sc(NC(=O)c4ccccc4)nc3C)cs2)cc1`, the activation (% of control) was 138% (active).

`CC(C)(C)C(=O)N(Cc1ccccc1)c1ccccn1`: the activation (% of control) is 106%.

Regarding `Cc1cc(NC(=O)CSc2nc3cc(Cl)ccc3c(=O)n2Cc2ccco2)no1`, the activation (% of control) was 103%.

On to `Cc1c(Cl)c([N+](=O)[O-])nn1CCCC(=O)NC(C)c1ccccc1` (configuration not stated), for which the activation (% of control) is 101%.

Consider `Cc1cc2oc(=O)cc(CN3CCN(S(=O)(=O)c4cccs4)CC3)c2cc1C(C)C`, for which the activation (% of control) is 98.7%.

For `O=C(Nc1nnc(C2CC2)s1)C1=NN(C2CCS(=O)(=O)C2)C(=O)CC1` (configuration not stated), the activation (% of control) was 103%.

On to `CN(C)/C(=N\OC(=O)c1ccccc1)c1nonc1N`, for which the activation (% of control) was 97.7%.

On to `COc1ncnc2sc3c(c12)CCCC3`, for which the activation (% of control) was 104%.

For `CSc1ncccc1C(=O)Nc1nc2ccc(F)cc2s1`, the activation (% of control) is 90.7%.

Take `OC(COc1ccc2ccccc2c1)Cn1cncn1` (configuration not stated): the activation (% of control) is 97.5%.

For `CCC(C(=O)Nc1ccc2c(c1)OCCO2)c1ccccc1` (configuration not stated), the activation (% of control) was 93.2%.

Take `COc1ccccc1-c1nnc(NC(=O)c2ccc3ncsc3c2)o1`: the activation (% of control) is 146% (active).

`Clc1cccc(-c2nc3nc4ccccc4nc3n2Cc2ccco2)c1`: the activation (% of control) is 135% (active).

Consider `COc1cc(NS(=O)(=O)c2ccc(N=Cc3c(C)[nH]n(-c4ccccc4)c3=O)cc2)nc(OC)n1`, for which the activation (% of control) is 111%.

In the case of `CCCC(=O)Nc1c(O)c2ccccc2[nH]c1=O`, the activation (% of control) is 101%.

Regarding `COc1ccc(Cl)cc1NC(=O)c1oc(C)nc1C`, the activation (% of control) is 162% (active).

For `C=CCn1c(-c2ccc3[nH]c(C)c(C)c3c2)n[nH]c1=S`, the activation (% of control) was 80.2%.

In the case of `CCCCCCC(=O)Nc1nc(C)c(-c2csc(Nc3cc(Cl)ccc3OC)n2)s1`, the activation (% of control) is 105%.

As to `Oc1ccc(Br)cc1C=Nc1ccc2[nH]ncc2c1`, the activation (% of control) was 102%.

For the compound `COc1ccc2c(Cl)c(C(=O)NCc3ccco3)sc2c1`, the activation (% of control) was 95.9%.

Take `CCOC(=O)c1c(-c2ccccc2)csc1NC(=S)NC(=O)c1ccccc1`: the activation (% of control) was 106%.

In the case of `CCN(Cc1cc2cc(C)ccc2[nH]c1=O)S(=O)(=O)c1ccccc1`, the activation (% of control) was 91.2%.

For `CCc1nnc(NC(=O)[C@@H](NC(=O)c2cccc(C)c2)C(C)C)s1`, the activation (% of control) was 101%.

Regarding `COc1ccc(C(=O)ON=C2c3ccccc3-c3ccccc32)cc1OC`, the activation (% of control) was 107%.

Turning to `Cc1cccc(N(CC(=O)N=Nc2c(O)[nH]c3ccccc23)S(C)(=O)=O)c1C`, the activation (% of control) was 140% (active).

As for `Cc1ccc(-n2cnc3ncnc(-c4ccccc4)c32)cc1`, the activation (% of control) is 94.7%.

Regarding `O=C(NC(Cc1c[nH]c2ccccc12)C(=O)O)/C(=C/c1ccco1)NC(=O)c1ccccc1` (configuration not stated), the activation (% of control) is 107%.
